The term pIC50 denotes −log10 of the IC50, conventionally taken in molar units. Low values mean a high IC50, high ones a low IC50. For orientation: AUC(0-t) means the area under the concentration-time curve up to a stated or last time point. Read a high AUC(0-t) as more exposure. By Vd is commonly meant the apparent volume that relates the amount in the body to the concentration in plasma or blood. High values mean extensive tissue distribution, low ones confinement near the circulation. For orientation: clearance means the volume of plasma or blood freed of the substance per unit of time. By half-life is commonly meant the time in which the quantity being followed falls by half. High values mean slow loss, low ones fast loss. In general, Tmax refers to the time from dosing to the highest level. In general, bioavailability refers to the share of a dose that reaches the circulation, judged against a reference dose that is usually intravenous. A lower bioavailability goes with little systemic uptake. Usually Cmax stands for the peak of the concentration-time curve.

pIC50: −log10 of the molar value.

The record followed here is article PMC4363136 (Biochemical pharmacology, 2014).

In one data set the test system is MAPs-rich tubulin. Put plainly: Light scattering assay of MAPs-rich tubulin polymerization. Type of data set: biochemical, goat. The following applies: 50 µM compound, 1 mg/ml MAPs-rich tubulin, 37°C, 400 nm.
For data set [1], the system named is pure tubulin. Briefly: Light scattering assay of pure tubulin polymerization. Format: biochemical, goat. As to conditions: 10 µM tubulin, 1M monosodium glutamate.
The next data set concerns MAPs rich tubulin. Put plainly: GTPase activity assay. Format: biochemical, goat. The following applies: different concentrations of compound, 10 min.
The test system of data set [2] is pure tubulin. Put plainly: GTPase activity assay. The following applies: 50 µM compound, compared to control. Type of data set: biochemical, goat.
The subject of data set [3] is PC-3 cells. Put plainly: MTT cell proliferation assay, PC-3. Type of data set: cell-based, human. As to conditions: Homo sapiens, PC-3, 48 h. Summed up:
(§1)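 Cell lines were grown in medium with 10% FBS and 1% penicillin/streptomycin: PC-3 in RPMI; HeLa, MIA PaCa-2 and T24 in DMEM. Cells were seeded at 5×10^3 per well, attached overnight, then given test compound (0–500 µM, from PBS solution, diluted in medium) for 48 h. MTT was added for 4 h and formazan dissolved in DMSO. A570 was read. IC50 is the concentration giving 50% inhibition of proliferation.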
On the technique in general: Tetrazolium assays rely on reduction of a dye to a coloured formazan, in cell work by metabolically active cells.

Another data set deals with HeLa cells. Briefly: MTT cell proliferation assay, HeLa. As to conditions: Homo sapiens, 48 h. Format: cell-based. Summed up: as §1
The next data set concerns MIA PaCa-2 cells. Put plainly: MTT cell proliferation assay, MIA PaCa-2. Format: cell-based. The following applies: Homo sapiens, MIA PaCa-2, 48 h. Summed up: as §1
The test system of another data set is T24 bladder cancer cells. Put plainly: MTT cell proliferation assay, T24. As to conditions: 48 h. Format: cell-based. Summed up:
as §1

Data set [4] is described as follows: Pharmacokinetics after intravenous administration. Format: in vivo, CD-1 mice. The following applies: male, CD-1, mouse, plasma, iv, 5 mg/kg. A digest of the protocol:
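Male CD-1 mice, fasted 3 h, received a single IV dose of test compound at 5 mg/kg in water. Blood was sampled sparsely from the retro-orbital plexus at 5 min–24 h into K2EDTA. Plasma was protein-precipitated with acetonitrile and 7-hydroxynoscapine internal standard, then quantified by positive-mode MRM LC-MS/MS (calibration 1 ng/mL–1 µg/mL). Non-compartmental analysis: linear-trapezoid AUC, CL and Vss from IV data, C0 back-extrapolated.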

Data set [5] can be described thus: Pharmacokinetics after oral administration. The following applies: plasma, 50 mg/kg. Format: in vivo, CD-1 mice. A digest of the protocol: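 Male CD-1 mice (3 per group), fasted 3 h, were dosed once by oral gavage at 50 mg/kg in water. Plasma was collected by sparse retro-orbital sampling at 5 min–24 h. Samples were acetonitrile-precipitated with internal standard and assayed by LC-MS/MS (1 ng/mL–1 µg/mL). Non-compartmental analysis: linear-trapezoid AUClast, Cmax taken as observed. F is dose-normalized oral AUClast over IV (5 mg/kg) AUClast.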

Data set [6] deals with PC-3 cells. Put plainly: Immunofluorescence confocal microscopy of spindle morphology. Format: cell-based, human. The following applies: 12h and 24h. Summed up: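 PC-3 cells were grown on glass coverslips and exposed to test compound for 12 h or 24 h. Cells were fixed in −20 °C methanol for 10 min, then blocked in 2% BSA/PBS at 37 °C for 1 h. They were stained with anti-α- and anti-γ-tubulin (1:1000, 45 min, 37 °C) and Alexa Fluor 488/555 secondaries (1:1000, 45 min, 37 °C). DNA was stained with DAPI. Slides were mounted in antifade and imaged by confocal microscopy.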

As for `COc1ccc2c(c1OCCCCS(=O)(=O)O)C(=O)O[C@@H]2[C@H]1c2c(cc3c(c2OC)OCO3)CCN1C` [Compound 6b, 4-(((S)-5-methoxy-1-((R)-4-methoxy-6-methyl-5,6,7,8-tetrahydro-[1,3]dioxolo[4,5-g]isoquinolin-5-yl)-3-oxo-1,3-dihydroisobenzofuran-4-yl)oxy)butane-1-sulfonic acid], the “Percent decrease in light scattering of MAP-tubulin” value in the data set on MAPs-rich tubulin came to 74 ± 13%. The “% Decrease in light scattering of pure tubulin” value (shortened to “% Decrease in light scattering”) in the data set on pure tubulin [1] (10 µM compound) was 14±6%. Also, the “% Decrease in light scattering” value in the data set with pure tubulin [1] (25 µM compound) is 25±7.6%. Also, in the data set with pure tubulin [1] (50 µM compound), the “% Decrease in light scattering” value stood at 35±7.2%. In addition, the “change in GTPase activity of MAPs-rich tubulin” value with MAPs rich tubulin is listed as “increased significantly”. Besides, the “change in GTPase activity of pure tubulin” value in the data set with pure tubulin [2] was “did not change significantly”. The pIC50 in the data set with PC-3 cells [3] was 4.72. Moreover, the negative logarithm of the IC50 (pIC50) with HeLa cells is 4.18. The pIC50 in the data set on MIA PaCa-2 cells was 4.52. In the data set with T24 bladder cancer cells, this molecule had a pIC50 of 5.48. Further, in [4], the AUC(0-t) was found to be 0.198 µg·h/mL, the C0 is 0.502 µg/mL, the Vd came out at 9.53 L/kg and the clearance was 22.1 L/h/kg. Moreover, the half-life in data set [4] was 37.8 min. In [5] (male, CD-1, mouse, po), the AUC(0-t) worked out at 0.611 µg·h/mL, the time to peak (Tmax) was found to be 4.8 min and the bioavailability stood at 27%. Also, in data set [5] (oral gavage 50 mg/kg, CD-1 mice), the Cmax turned out to be 2.97 ± 0.06 µg/mL. In addition, the “spindle / mitotic phenotype” value with PC-3 cells [6] was “induced a multipolar phenotype”.
